Test results reported in ChEMBL document CHEMBL4613270, “Structure-Activity Relationship Study Enables the Discovery of a Novel Berberine Analogue as the RXRα Activator to Inhibit Colon Cancer” (J Med Chem, 2020).
Active and inactive are the calls of the source. No cut-off for these calls is given here.

How the values were obtained:
[1] = biological target: T1, Retinoic acid receptor RXR-alpha (Homo sapiens) (UniProt P19793); assay: Activation of RXRalpha (unknown origin) expressed in human KM12C cells co-expressing beta-catenin assessed as induction of RXRalpha interaction with beta-catenin at 25 to 50 uM incubated for 15 hrs by mammalian two-hybrid assay; type: cell-based
T1 sequence (whole entry): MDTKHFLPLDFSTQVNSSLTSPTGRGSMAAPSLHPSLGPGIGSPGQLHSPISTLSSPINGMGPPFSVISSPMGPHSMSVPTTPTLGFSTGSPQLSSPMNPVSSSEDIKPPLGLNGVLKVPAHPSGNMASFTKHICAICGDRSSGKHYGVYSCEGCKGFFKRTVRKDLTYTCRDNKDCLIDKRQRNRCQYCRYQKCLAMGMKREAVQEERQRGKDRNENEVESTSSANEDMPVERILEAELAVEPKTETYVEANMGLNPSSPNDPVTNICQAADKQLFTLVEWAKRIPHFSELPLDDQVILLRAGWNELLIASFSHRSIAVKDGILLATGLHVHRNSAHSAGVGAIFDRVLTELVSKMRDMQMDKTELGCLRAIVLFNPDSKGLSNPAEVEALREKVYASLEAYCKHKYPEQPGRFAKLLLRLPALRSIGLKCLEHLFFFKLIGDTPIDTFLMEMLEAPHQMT
Procedure, shortened: (§1)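 Mammalian two-hybrid: cells co-transfected by lipofection with pBIND-β-catenin/S33Y plus pACT-RXRα (RXRα–β-catenin) or pACT-c-Cbl (β-catenin–c-Cbl); 20 h after transfection, compound added for 15 h; cells lysed in passive lysis buffer, 4 °C, 1 h; firefly and Renilla luciferase read by dual-luciferase kit.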

[2] = biological target: T1, Retinoic acid receptor RXR-alpha (Homo sapiens); assay: Activation of RXRalpha in human SW620 cells assessed as reduction in c-Myc mRNA expression at 40 to 80 uM incubated for 15 hrs by real-time PCR analysis; type: cell-based; details: SW-620
KM12C [3] = assay: Inhibition of cell proliferation of human KM12C cells incubated for 15 hrs by MTT assay; type: functional, cell-based
Procedure, shortened: (§2)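 Cells plated at 1×10⁴ per well, incubated overnight at 37 °C, then exposed to a concentration series for 15 h. MTT (5 mg/mL stock) added for 4 h at 37 °C. Formazan dissolved in DMSO and absorbance read at 570 nm. IC50 derived from the dose-response curve.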

[4] = biological target: T1, Retinoic acid receptor RXR-alpha (Homo sapiens); assay: Activation of RXRalpha (unknown origin) expressed in human SW620 cells co-expressing beta-catenin and c-Cbl assessed as induction of beta-caten interaction with c-Cbl at 40 to 80 uM incubated for 15 hrs by mammalian two-hybrid assay; type: cell-based; details: SW-620; procedure, shortened: as §1
KM12C [5] = assay: Activation of RXRalpha R371S mutant LBD (unknown origin) expressed in human KM12C cells at 50 uM incubated for 15 hrs by luciferase reporter gene assay; type: cell-based
Procedure, shortened: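 KM12C cells co-transfected with pG5luc and pBIND-RXRα-LBD (wild type or mutants) using Lipofectamine 2000. Twenty hours after transfection, compound added at 50 μM for 15 h. Cells lysed in passive lysis buffer (4 °C, 1 h), then firefly and Renilla luciferase read by dual-luciferase assay. Basal level normalized to 1.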

[6] = Toxicity in BALB/c mouse xenografted with human KM12C cells assessed as effect on biochemical parameter by measuring total cholesterol level at 100 mg/kg, ig dosed daily for 15 days by automatic chemistry analyzer based analysis (reference value: 2.32 +/- 0.11 mmol/L); type: organism-based; details: in vivo, po, 360 h
HCT-116 = assay: Inhibition of cell proliferation of human HCT116 cells incubated for 15 hrs by MTT assay; type: functional, cell-based; details: HCT-116, 15 h; procedure, shortened: as §2
[7] = Toxicity in BALB/c mouse xenografted with human KM12C cells assessed as effect on biochemical parameter by measuring calcium level at 100 mg/kg, ig dosed daily for 15 days by automatic chemistry analyzer based analysis (reference value: 2.27 +/- 0.059 mmol/L); type: organism-based; details: in vivo, po, 360 h
[8] = biological target: T1, Retinoic acid receptor RXR-alpha (Homo sapiens); assay: Activation of RXRalpha in human SW620 cells assessed as […] crease in p21 (WAF1/CIP1) mRNA expression at 40 to 80 uM incubated for 15 hrs by real-time PCR analysis; type: cell-based; details: SW-620
SW-620 = assay: Inhibition of cell proliferation of human SW620 cells incubated for 15 hrs by MTT assay; type: functional, cell-based; details: SW-620, 15 h; procedure, shortened: as §2
[9] = biological target: T1, Retinoic acid receptor RXR-alpha (Homo sapiens); assay: Activation of RXRalpha (unknown origin) expressed in human KM12C cells co-expressing beta-catenin and c-Cbl assessed as induction of beta-caten interaction with c-Cbl at 25 to 50 uM incubated for 15 hrs by mammalian two-hybrid assay; type: cell-based; procedure, shortened: as §1
[10] = Toxicity in BALB/c mouse xenografted with human KM12C cells assessed as effect on biochemical parameter by measuring triglyceride level at 100 mg/kg, ig dosed daily for 15 days by automatic chemistry analyzer based analysis (reference value: 0.96 +/- 0.056 mmol/L); type: organism-based; details: in vivo, po, 360 h
[11] = biological target: T1, Retinoic acid receptor RXR-alpha (Homo sapiens); assay: Activation of RXRalpha in human KM12C cells assessed as increase in p21 (WAF1/CIP1) protein expression at 25 to 50 uM incubated for 15 hrs by Western blot analysis; type: cell-based
[12] = Toxicity in BALB/c mouse xenografted with human KM12C cells assessed as effect on biochemical parameter by measuring urea […] level at 100 mg/kg, ig dosed daily for 15 days by automatic chemistry analyzer based analysis (reference value: 8.21 +/- 0.26 mmol/L); type: organism-based; details: in vivo, po, 360 h
[13] = biological target: T1, Retinoic acid receptor RXR-alpha (Homo sapiens); assay: In-vivo activation of RXRalpha in BALB/c mouse xenografted with human KM12C cells assessed as reduction in Cdc2 protein expression at 100 mg/kg, ig dosed daily for 15 days by Western blot analysis; type: functional, organism-based
Procedure, shortened: (§3)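 KM12C cells (1×10^6 per mouse in 100 μL HBSS) injected subcutaneously into both flanks of nude mice; after seven days, randomized to three groups, dosed intragastrically once daily for 15 days with vehicle (CMC-Na) or 100 mg/kg compound; mice euthanized and tumors removed for analysis.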

[14] = biological target: T1, Retinoic acid receptor RXR-alpha (Homo sapiens); assay: In-vivo activation of RXRalpha in BALB/c mouse xenografted with human KM12C cells assessed as reduction in Cdc2 protein expression at 100 mg/kg, ig dosed daily for 15 days by immunohistochemistry analysis; type: functional, organism-based; procedure, shortened: as §3
[15] = biological target: T1, Retinoic acid receptor RXR-alpha (Homo sapiens); assay: Activation of RXRalpha in human SW620 cells assessed as reduction in Cdc2 mRNA expression at 40 to 80 uM incubated for 15 hrs by real-time PCR analysis; type: cell-based; details: SW-620
[16] = biological target: T1, Retinoic acid receptor RXR-alpha (Homo sapiens); assay: Activation of RXRalpha LBD (unknown origin) expressed in human KM12C cells at 50 uM incubated for 15 hrs by luciferase reporter gene assay; type: cell-based
Procedure, shortened: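 KM12C co-transfected with pG5luc and pBIND-RXRα-LBD (Gal4-fusion one-hybrid); 20 h post-transfection treated 15 h with 50 μM compound; dual-luciferase read-out (firefly/Renilla) after passive lysis at 4 °C, 1 h; basal activity normalized to 1.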

[17] = Toxicity in BALB/c mouse xenografted with human KM12C cells assessed as effect on biochemical parameter by measuring IBIL level at 100 mg/kg, ig dosed daily for 15 days by automatic chemistry analyzer based analysis (reference value: 0.55 +/- 0.096 umol/L); type: organism-based; details: in vivo, po, 360 h
[18] = biological target: T1, Retinoic acid receptor RXR-alpha (Homo sapiens); assay: Activation of RXRalpha in human HCT116 cells assessed as induction of beta-catenin protein degradation at 30 to 60 uM incubated for 15 hrs by Western blot analysis; type: cell-based; details: HCT-116

SMILES	Activity [1]	Activity [2]	IC50 (KM12C [3])	Activity [4]	Activity (KM12C [5])	Activity [6]	IC50 (HCT-116)	Activity [7]	Activity [8]	IC50 (SW-620)	Activity [9]	Activity [10]	Activity [11]	Activity [12]	Activity [13]	Activity [14]	Activity [15]	Activity [16]	Activity [17]	Activity [18]
COc1ccc2c(c1)CC[n+]1cc3c(OC)cccc3cc1-2.[Cl-]	Active	Active	31.1 µM	Active	inactive	2.49 mmol/L	27.2 µM	2.23 mmol/L	Active	36.2 µM	Active	0.74 mmol/L	Active	8.39 mmol/L	Active	Active	Active	Active	0.52 µmol/L	Active
COc1ccc2cc3[n+](cc2c1OC)CCc1cc2c(cc1-3)OCO2.[Cl-] [BERBERINE CHLORIDE]	Active	Active	76.3 µM	Active	inactive	2.35 mmol/L	83.1 µM	2.13 mmol/L	Active	126 µM	Active	0.77 mmol/L	Active	8.08 mmol/L	Active	Active	Active	Active	0.4 µmol/L	Active
